The values below come from ChEMBL document CHEMBL1127674, “Enhanced brain delivery of an anti-HIV nucleoside 2'-F-ara-ddI by xanthine oxidase mediated biotransformation” (J Med Chem, 1994).

The test system of data set [1] is Mus musculus. The data set is described as follows: Bioavailability in mouse brain after oral administration of 100 mg/kg of dose. In kind it is ADME, organism-based. The following applies: in vivo. The method in brief: (§1)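 Single-dose pharmacokinetics in female NIH-Swiss mice given the compound in saline, either intragastrically or iv via tail vein over 30 s. Three mice sampled per time point. Serum or brain homogenate assayed by HPLC-UV at 260 nm. AUC calculated by Lagrange polynomial integration. Bioavailability taken as the ratio of oral to iv AUC.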

Data set [2] is described as follows: Half-life in mouse brain after intravenous administration of 100 mg/kg of dose.
The subject of data set [3] is Mus musculus. The experiment in a line: Apparent clearance in mice after oral administration of 100 mg/kg of dose. Set-up: dose 100 mg/kg, route oral. Conditions: in vivo. The data set is classed as ADME, organism-based. The method in brief:
(§2)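 Female NIH-Swiss mice, 24–28 g. Compounds dissolved in physiological saline at 15 mg/mL and given once, either intragastrically or iv via tail vein over 30 s, at 100 or 106.8 mg/kg (equimolar). Three mice per time point, killed by heart puncture under ether. Serum and brain stored at -20 °C. Brain homogenized 1:1 (g:mL) in isotonic phosphate buffer, pH 7.4. Analysis by reversed-phase HPLC with UV at 260 nm and an internal standard. Noncompartmental pharmacokinetics, AUC by Lagrange polynomial integration.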

Data set [4] in a line: Half-life in mouse brain after oral administration of 100 mg/kg of dose. The data set is classed as ADME, organism-based. Set-up: dose 100 mg/kg, route oral. The method in brief: as §2
Data set [5] can be described thus: Half-life in mouse serum after oral administration of 100 mg/kg of dose. The data set is classed as ADME, organism-based. Set-up: dose 100 mg/kg, route oral. In short, it runs like this: as §2
For data set [6], the system named is Mus musculus. The data set is described as follows: Apparent clearance in mice after intravenous administration of 105.1 mg/kg of dose. The data set is classed as ADME, organism-based. Set-up: dose 105.1 mg/kg, route intravenous. The following applies: in vivo.
Data set [7] relates to Mus musculus. The experiment in a line: Apparent volume of distribution in mice after oral administration of 100 mg/kg of dose. The data set is classed as ADME, organism-based. On the set-up: dose 100 mg/kg, route oral. The following applies: in vivo. The method in brief: as §2
Data set [8] can be described thus: Bioavailability after oral administration of 100 mg/kg of dose in mouse. In kind it is ADME, organism-based. The following applies: in vivo. The method in brief: as §1
The nature of data set [9]: Half-life in mouse serum after intravenous administration of 100 mg/kg of dose.
The nature of data set [10]: Apparent volume of distribution in mice after intravenous administration of 105.1 mg/kg of dose. The data set is classed as ADME, organism-based. On the set-up: dose 105.1 mg/kg, route intravenous. The following applies: mouse, in vivo, read-out: Vss.
For data set [11], the system named is Mus musculus. The data set is described as follows: Bioavailability in mouse serum after oral administration of 100 mg/kg of dose. The data set is classed as ADME, organism-based. Conditions: in vivo.
In data set [12] the test system is Mus musculus. The data set is described as follows: Bioavailability in mouse serum after intravenous administration of 105.1 mg/kg of dose. In kind it is ADME, organism-based. The following applies: in vivo.
The subject of data set [13] is Mus musculus. The data set is described as follows: Bioavailability in mouse brain after intravenous administration of 105.1 mg/kg of dose. In kind it is ADME, organism-based. Conditions: in vivo.
For data set [14], the system named is Mus musculus. The data set is described as follows: Bioavailability in mouse serum after oral administration of equimolar doses of ( 2'F-ara-ddI + 2'F-ara-ddP). The data set is classed as ADME, organism-based. The following applies: in vivo.
A short description of data set [15]: Evaluated for the maximum serum concentration administered at 1 hour in mice. In kind it is ADME, organism-based. The following applies: mouse. In short, it runs like this:
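Serum drug level in female NIH-Swiss mice after a single intragastric dose in saline, 100 mg/kg for the prodrug or an equimolar dose for the parent. Blood drawn by heart puncture under ether, three mice per time point. Serum analyzed by reversed-phase HPLC with UV at 260 nm; detection limit 50–100 ng/mL. Peak concentration read from the concentration–time profile and given as mean ± SD.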

The subject of data set [16] is Mus musculus. The data set is described as follows: Bioavailability in mouse serum after intravenous administration of equimolar doses of ( 2'F-ara-ddI + 2'F-ara-ddP). In kind it is ADME, organism-based. Conditions: in vivo.
Data set [17] concerns Mus musculus. The experiment in a line: Bioavailability in mouse brain after intravenous administration of equimolar doses of ( 2'F-ara-ddI + 2'F-ara-ddP). The following applies: in vivo. The data set is classed as ADME, organism-based.
Data set [18] concerns Mus musculus. The data set is described as follows: Bioavailability in mouse brain after oral administration of equimolar doses of ( 2'F-ara-ddI + 2'F-ara-ddP). The data set is classed as ADME, organism-based. Conditions: in vivo. The method in brief: as §1

The term half-life denotes how long it takes for the measured level to halve. Higher therefore signals slow decline. The bioavailability is the share of a dose that reaches the circulation, judged against a reference dose that is usually intravenous. Read a low bioavailability as poor availability. Consider `OCC1CC(F)C(n2cnc3cncnc32)O1` (configuration not stated), for which the AUC amounted to 32.3 uM L with Mus musculus [1], 153 uM L in the data set on Mus musculus [11], 252 uM L in the data set with Mus musculus [12] and 120 uM L with Mus musculus [13]. The half-life is 25.2 min in data set [2], 39 min in [4], 47.4 min in [5] and 24 min in data set [9]. In addition, the CI in the data set on Mus musculus [3] came out at 48.3 mL/min/kg; with Mus musculus [6], 29.3 mL/min/kg. The Vss in the data set with Mus musculus [7] worked out at 2.32 L/kg. In addition, in [8], the bioavailability came out at 60.7%. Further, in data set [10], the Vd amounted to 1.12 L/kg.

The term Cmax denotes the maximum level reached in the sampled fluid or tissue. In the case of `OCC1CC(F)C(n2cnc3c(O)ncnc32)O1` (configuration not stated), the CI in the data set on Mus musculus [3] is 48 mL/min/kg. Also, in [5], the half-life is 257 min. Moreover, the Vss with Mus musculus [7] was 14.5 L/kg. Moreover, the AUC in the data set on Mus musculus [14] was 134 uM L; with Mus musculus [16] it was 132 uM L; in the data set on Mus musculus [17] it was 48 uM L; in the data set with Mus musculus [11] it was 154 uM L; with Mus musculus [18], 47.9 uM L. This compound also showed a peak concentration (Cmax) in [15] of 48.1 µM.
